Laboratory results published in paper PMC5599992 (Journal of Clinical Pharmacology, 2017).
Several values for one entry are separate records, joined by “and”; a condition that tells them apart may be missing. Equal values may be shown once. Read-outs that look alike come from different tables or passages of the source.

Columns and labels:
[1] = test system: CYP3A4; conditions: ref data on file; cited from earlier work
[2] = test system: CYP1A2; conditions: ref data on file; cited from earlier work
[3] = rats; ref data on file; cited from earlier work
[4] = Population pharmacokinetic analysis of CC‐292; type: in vivo, human
Outline: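 Data came from healthy volunteers (50, 100 or 200 mg or placebo orally QD for 7 days; intensive sampling predose to 24 h on days 1 and 7, troughs on days 3–6) and patients (sparse cycle 1–3 samples). Plasma was assayed by LC-MS/MS (LLOQ ≤0.5 ng/mL, labeled internal standard). The NONMEM FOCE-I 2-compartment model with first-order absorption and lag used ln-transformed data and separate residual error per population. There were 1000 bootstrap runs with 5th–95th percentile CIs.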

[5] = test system: CLL/SLL; assay: Threshold analysis; type: in vivo, human; conditions: threshold 300 ng/mL
[6] = rats; ref data on file; cited from earlier work; remark: listed apart in the source
[7] = monkeys; ref data on file; cited from earlier work
[8] = test system: CLL/SLL; assay: Exposure‐response analysis; type: in vivo, human
Outline: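 In relapsed/refractory CLL/SLL patients from the phase 1b study, log-transformed steady-state AUC came from noncompartmental analysis. ORR (CR, CRi or PR; updated iwCLL criteria) was modeled as responder vs nonresponder by logistic regression, first univariate, then multivariate with stepwise forward/backward covariate selection. Covariates were age, BSA, sex, race, QD vs BID regimen, CLcr, bilirubin, albumin, ALT and AST.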

[9] = test system: CLL/SLL; assay: Best overall response in CLL/SLL subjects, phase 1b study AVL‐292‐003; type: in vivo, human
[10] = based on final population PK parameters

- interindividual variability for V2/F ([4]; base model): 88%
- distribution rate [4, 10]: 0.11 h⁻¹
- elimination rate [4, 10]: 0.85 h⁻¹
- Alag1, Bootstrap Estimate (95%CI) ([4]; bootstrap N = 1000): 0.428 (0.414‐0.439) h
- CL/F, Bootstrap Estimate (95%CI) ([4]; bootstrap N = 1000): 131.9 (109.0‐166.6) L/h
- Effect of age on V2/F, Bootstrap Estimate (95%CI) ([4]; bootstrap N = 1000): 0.946 (0.592‐1.355)
- Interindividual variability ωV2/F: ωCL/F, Bootstrap Estimate (95%CI) ([4]; bootstrap N = 1000): 0.321 (0.198‐0.461)
- Interindividual variability ω^2 CL/F, Bootstrap Estimate (95%CI) ([4]; bootstrap N = 1000): 0.306 (0.202‐0.454)
- Interindividual variability ω^2 V2/F, Bootstrap Estimate (95%CI) ([4]; bootstrap N = 1000): 0.750 (0.526‐1.010)
- Q/F, Bootstrap Estimate (95%CI) ([4]; bootstrap N = 1000): 18.4 (15.3‐21.7) L/h
- V2/F, Bootstrap Estimate (95%CI) ([4]; bootstrap N = 1000): 156.4 (130.2‐187.8) L
- V3/F, Bootstrap Estimate (95%CI) ([4]; bootstrap N = 1000): 71.7 (61.4‐83.5) L
- ka, Bootstrap Estimate (95%CI) ([4]; bootstrap N = 1000): 0.97 (0.86‐1.11) h^−1
- Residual variability HNP, Bootstrap Estimate (95%CI) ([4]; bootstrap N = 1000, healthy normal study subjects): 0.230 (0.180‐0.288)
- Residual variability Patients, Bootstrap Estimate (95%CI) ([4]; bootstrap N = 1000, patients): 0.654 (0.537‐0.708)
- Vd/F ([4]; both, human, plasma, oral): 158 L
- clearance ([4]; both, human, plasma, oral): 2230 mL/min
- interindividual variability for V2/F ([4]; final model (age included)): 86%
- Alag1, absorption lag time, Estimate ([4]; final population PK model): 0.427 h
- Interindividual variability ωV2/F: ωCL/F, Estimate ([4]; final population PK model): 0.328
- Interindividual variability ω^2 CL/F, Estimate ([4]; final population PK model): 0.317
- Interindividual variability ω^2 V2/F, Estimate ([4]; final population PK model): 0.755
- lower CL/F in female subjects compared to male subjects ([4]; final population PK model): 26%
- Residual variability HNP, Estimate ([4]; final population PK model, healthy normal study subjects): 0.234
- ka, first‐order absorption rate constant, Estimate ([4]; final population PK model, oral, healthy subjects and patients): 0.97 h⁻¹ and 0.974 h⁻¹
- Residual variability Patients, Estimate ([4]; final population PK model, patients): 0.659
- Effect of age on V2/F, Estimate ([4]; final population PK model, power exponent): 0.946
- CL/F, apparent clearance, Estimate ([4]; final population PK model, typical value for male subjects): 134 L/h and 134.0 L/h
- CL/F relative to Q/F (Q/F lower than CL/F) ([4]; in vivo): 7.2 fold and ~7 fold
- differences in drug exposures between female and male subjects ([4]; in vivo): below 26%
- duration/coverage at and above the threshold concentration ([5]; 375 mg BID): ~10.4 h
- duration/coverage at and above the threshold concentration ([5]; 750 mg QD): 6.6 h
SMILES: C=CC(=O)Nc1cccc(Nc2nc(Nc3ccc(OCCOC)cc3)ncc2F)c1 [CC‐292]
- metabolism by CYP3A4 [1]: extensively metabolized
- metabolism by CYP1A2 [2]: extensively metabolized
- CC‐292–derived radioactivity excreted in the bile [3]: ~79 % of the dose
- extent of bioavailability [6]: 57%
- extent of bioavailability [7]: 11%
- mean ORR ([8]; first quartile of average AUC): 35%
- mean ORR ([8]; fourth quartile of average AUC): 50.2%
- Best overall response: Complete response ([9]; 125 mg QD): 0 n (%)
- Best overall response: Partial response ([9]; 125 mg QD): 1 (33.3) n (%)
- Best overall response: Progression disease ([9]; 125 mg QD): 0 n (%)
- Best overall response: Stable disease ([9]; 125 mg QD): 2 (66.7) n (%)
- Overall response rate ([9]; 125 mg QD): 1 (33.3) n (%)
- Best overall response: Complete response ([9]; 250 mg QD): 0 n (%)
- Best overall response: Partial response ([9]; 250 mg QD): 0 n (%)
- Best overall response: Progression disease ([9]; 250 mg QD): 0 n (%)
- Best overall response: Stable disease ([9]; 250 mg QD): 1 (100) n (%)
- Overall response rate ([9]; 250 mg QD): 0 n (%)
- Best overall response: Complete response ([9]; 375 mg BID): 0 n (%)
- Best overall response: Partial response ([9]; 375 mg BID): 4 (66.7) n (%)
- Best overall response: Progression disease ([9]; 375 mg BID): 0 n (%)
- Best overall response: Stable disease ([9]; 375 mg BID): 2 (33.3) n (%)
- Overall response rate ([9]; 375 mg BID): 4 (66.7) n (%)
- Best overall response: Complete response ([9]; 400 mg QD): 0 n (%)
- Best overall response: Partial response ([9]; 400 mg QD): 1 (25.0) n (%)
- Best overall response: Progression disease ([9]; 400 mg QD): 0 n (%)
- Best overall response: Stable disease ([9]; 400 mg QD): 3 (75.0) n (%)
- Overall response rate ([9]; 400 mg QD): 1 (25.0) n (%)
- Best overall response: Complete response ([9]; 500 mg BID): 0 n (%)
- Best overall response: Partial response ([9]; 500 mg BID): 19 (61.3) n (%)
- Best overall response: Progression disease ([9]; 500 mg BID): 0 n (%)
- Best overall response: Stable disease ([9]; 500 mg BID): 12 (38.7) n (%)
- Overall response rate ([9]; 500 mg BID): 19 (61.3) n (%)
- Best overall response: Complete response ([9]; 625 mg QD): 0 n (%)
- Best overall response: Partial response ([9]; 625 mg QD): 0 n (%)
- Best overall response: Progression disease ([9]; 625 mg QD): 0 n (%)
- Best overall response: Stable disease ([9]; 625 mg QD): 1 (100) n (%)
- Overall response rate ([9]; 625 mg QD): 0 n (%)
- Best overall response: Complete response ([9]; 750 mg QD): 0 n (%)
- Best overall response: Partial response ([9]; 750 mg QD): 12 (41.4) n (%)
- Best overall response: Progression disease ([9]; 750 mg QD): 1 (3.4) n (%)
- Best overall response: Stable disease ([9]; 750 mg QD): 16 (55.2) n (%)
- Overall response rate ([9]; 750 mg QD): 12 (41.4) n (%)
- Best overall response: Complete response ([9]; 1000 mg QD): 0 n (%)
- Best overall response: Partial response ([9]; 1000 mg QD): 4 (57.1) n (%)
- Best overall response: Progression disease ([9]; 1000 mg QD): 0 n (%)
- Best overall response: Stable disease ([9]; 1000 mg QD): 3 (42.9) n (%)
- Overall response rate ([9]; 1000 mg QD): 4 (57.1) n (%)
- Best overall response: Complete response ([9]; Total, all cohorts): 0 n (%)
- Best overall response: Partial response ([9]; Total, all cohorts): 41 (50.0) n (%)
- Best overall response: Progression disease ([9]; Total, all cohorts): 1 (1.2) n (%)
- Best overall response: Stable disease ([9]; Total, all cohorts): 40 (48.8) n (%)
- Overall response rate ([9]; Total, all cohorts): 41 (50.0) n (%)
